Activity calls are given as the source filed them. No cut-off for these calls is given here.
How the values were obtained:
[1] = test system: COLO 205; assay: Antitumor activity against human COLO205 cells; format: functional
Procedure, shortened: (§1)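 Run by the NCI in its in vitro disease-oriented screen of about 60 human tumour cell lines. For each line it reports pGI50 (50% net growth inhibition), pTGI (total growth inhibition) and pLC50 (50% net cell death), each as –log molar concentration. Where an effect was not reached within the tested range, the highest tested concentration was used.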

[2] = test system: SF-539; assay: Antitumor activity against human SF539 cells; format: functional; procedure, shortened: as §1
[3] = test system: CCRF-CEM; assay: Antitumor activity against human CCRF-CEM cells; format: functional; procedure, shortened: as §1
[4] = test system: Jurkat; assay: Cell cycle arrest in human Jurkat cells assessed as accumulation at G2/M phase at 250 nM after 24 hrs by flow cytometry; format: functional
Procedure, shortened: (§2)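 Exponentially growing Jurkat cells (5 × 105) were exposed to compound for 24 h. Cells were then fixed in ice-cold 70% ethanol, lysed with RNase A-containing buffer and stained with propidium iodide. DNA-content histograms from flow cytometry gave G1, S and G2/M fractions.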

[5] = test system: Malme-3M; assay: Antitumor activity against human MALME3M cells; format: functional; procedure, shortened: as §1
[6] = test system: NCI-H460; assay: Cell viability against human NCI-H460 cells at 10 uM; format: functional
[7] = test system: CCRF-CEM; assay: Growth inhibition of human vinblastine-resistant CEM cells after 72 hrs by MTT assay; format: functional
Procedure, shortened: (§3)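 Growth inhibition by MTT after 72 h incubation. Resistant sublines: LoVoDoxo and MCF-7 MDR were kept in 0.1 µg/mL doxorubicin; CEMVbl-100 was selected against vinblastine. GI50 given as mean ± SEM of three independent experiments. Resistance index is resistant-line GI50 over parental GI50.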

[8] = test system: Jurkat; assay: Cell cycle arrest in human Jurkat cells assessed as accumulation at S phase at 125 nM after 24 hrs by flow cytometry; format: functional; procedure, shortened: as §2
[9] = test system: Jurkat; assay: Effect on mitochondrial membrane potential depolarization in human Jurkat cells after 24 hrs by flow cytometry; format: functional, cell-based
Procedure, shortened: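 Jurkat cells after 24 h exposure were loaded with JC-1 (1 µM in HBSS) for 10 min at 37 °C, washed and analyzed by flow cytometry. The percentage of cells with low mitochondrial potential was recorded.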

[10] = test system: SN12C; assay: Antitumor activity against human SN12C cells; format: functional; procedure, shortened: as §1
[11] = test system: SNB-75; assay: Antitumor activity against human SNB75 cells; format: functional; conditions: Homo sapiens, SNB-75; procedure, shortened: as §1
[12] = test system: Jurkat; assay: Cell cycle arrest in human Jurkat cells assessed as accumulation at G1 phase at 32 nM after 24 hrs by flow cytometry; format: functional; procedure, shortened: as §2
[13] = Antitumor activity against human NCI-H322 cells; format: functional; procedure, shortened: as §1
[14] = test system: MOLT-4; assay: Antitumor activity against human MOLT4 cells; format: functional; procedure, shortened: as §1
[15] = test system: Jurkat; assay: Induction of apoptosis in human Jurkat cells after 24 hrs by flow cytometry; format: functional, cell-based
Procedure, shortened: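 Jurkat cells after 24 h exposure were stained with Annexin V-FITC plus propidium iodide. Flow cytometry used 488 nm excitation, with emission filters at 525 and 585 nm.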

[16] = test system: SK-MEL-28; assay: Antitumor activity against human SKMEL28 cells; format: functional; procedure, shortened: as §1
[17] = test system: SK-MEL-5; assay: Antitumor activity against human SKMEL5 cells; format: functional; procedure, shortened: as §1
[18] = test system: SNB-19; assay: Antitumor activity against human SNB19 cells; format: functional; procedure, shortened: as §1
[19] = target: Tubulin (Sus scrofa) (UniProt P02554+P02550); assay: Inhibition of pig brain tubulin polymerization at 5 uM
[20] = test system: MCF7; assay: Growth inhibition of human multidrug-resistant MCF7 cells after 72 hrs by MTT assay; format: functional; conditions: MCF7, 72 h; procedure, shortened: as §3
[21] = test system: HCC 2998; assay: Antitumor activity against human HCC2998 cells; format: functional; procedure, shortened: as §1
[22] = test system: HOP-92; assay: Antitumor activity against human HOP92 cells; format: functional; procedure, shortened: as §1
[23] = test system: IGROV-1; assay: Antitumor activity against human IGROV1 cells; format: functional; procedure, shortened: as §1
[24] = test system: DU-145; assay: Antitumor activity against human DU145 cells; format: functional; conditions: Homo sapiens, DU-145; read-out: Log LC50 (the source's name) (converted); procedure, shortened: as §1
[25] = test system: Jurkat; assay: Induction of apoptosis in human Jurkat cells assessed as activation of caspase 3 after 24 hrs by flow cytometry; format: functional, cell-based
Procedure, shortened: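 Jurkat cells were exposed (500 nM) for 24 h, then harvested and incubated in HBSS with cell-permeable FITC-DEVD-fmk (caspase-3) or FITC-[…]-fmk (caspase-9) for 1 h at 37 °C. After washing, cells were read by flow cytometry on FL-1. Results are fold increase over control.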

[26] = test system: MDA-MB-435; assay: Antitumor activity against human MDA-MB-435 cells; format: functional; procedure, shortened: as §1
[27] = test system: OVCAR-3; assay: Antitumor activity against human OVCAR-3 cells; format: functional; procedure, shortened: as §1
[28] = test system: OVCAR-5; assay: Antitumor activity against human OVCAR5 cells; format: functional; procedure, shortened: as §1
[29] = test system: Jurkat; assay: Cell cycle arrest in human Jurkat cells assessed as accumulation at G2/M phase at 32 nM after 24 hrs by flow cytometry; format: functional; procedure, shortened: as §2
[30] = test system: NCI-H226; assay: Antitumor activity against human NCI-H226 cells; format: functional; procedure, shortened: as §1
[31] = test system: UACC-257; assay: Antitumor activity against human UACC257 cells; format: functional
Procedure, shortened: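 NCI 60-cell-line screen. Parameters were GI50 (50% net growth inhibition), TGI and LC50, each reported as –log molar concentration. Where an effect was not reached within the tested range, the highest tested concentration was used in the calculation.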

[32] = test system: NCI-H460; assay: Antitumor activity against human NCI-H460 cells; format: functional; procedure, shortened: as §1
[33] = test system: CCRF-CEM; assay: Resistance index, Ratio of GI50 for human vinblastine-resistant CEM cells to GI50 for human CEM cells; format: functional
[34] = read-out: Log LC50 (the source's name) (converted)

Tubulin (Sus scrofa), sequence (P02550 whole entry, looked up): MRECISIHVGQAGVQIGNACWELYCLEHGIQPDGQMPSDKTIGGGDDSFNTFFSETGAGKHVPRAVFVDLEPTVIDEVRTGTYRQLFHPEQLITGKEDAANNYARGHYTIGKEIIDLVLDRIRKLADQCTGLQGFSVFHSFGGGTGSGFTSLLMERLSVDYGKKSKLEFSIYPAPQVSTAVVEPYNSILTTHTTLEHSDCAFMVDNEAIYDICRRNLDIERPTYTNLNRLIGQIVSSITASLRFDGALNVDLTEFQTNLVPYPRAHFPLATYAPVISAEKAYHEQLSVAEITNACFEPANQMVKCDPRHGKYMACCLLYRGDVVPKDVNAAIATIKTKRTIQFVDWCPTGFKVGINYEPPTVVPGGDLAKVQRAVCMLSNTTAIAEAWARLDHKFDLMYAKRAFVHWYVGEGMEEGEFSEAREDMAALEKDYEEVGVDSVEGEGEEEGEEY
Tubulin (Sus scrofa), sequence (P02554 whole entry, looked up): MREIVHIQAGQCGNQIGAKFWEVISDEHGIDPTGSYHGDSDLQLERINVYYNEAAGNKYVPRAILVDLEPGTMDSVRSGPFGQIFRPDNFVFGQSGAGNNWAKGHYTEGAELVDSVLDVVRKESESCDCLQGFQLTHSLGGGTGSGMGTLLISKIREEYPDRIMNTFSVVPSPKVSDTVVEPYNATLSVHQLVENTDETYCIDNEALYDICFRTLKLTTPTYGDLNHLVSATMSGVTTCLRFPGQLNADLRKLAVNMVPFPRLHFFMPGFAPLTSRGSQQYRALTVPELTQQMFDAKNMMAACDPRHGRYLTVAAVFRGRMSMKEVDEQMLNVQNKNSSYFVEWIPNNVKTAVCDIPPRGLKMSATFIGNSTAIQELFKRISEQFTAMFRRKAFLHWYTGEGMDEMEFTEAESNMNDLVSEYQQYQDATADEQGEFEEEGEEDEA

Work on `COc1ccc2c(c1)[nH]c(=O)c1c3ccccc3cn21` yielded a GI50 [1] of 0.0407 µM, an LC50 [1] of 5.75 µM and a TGI ([1]; read-out: pTGI (converted)) of 1.15 µM. For the same compound, the GI50 [2] was 0.0229 µM, the LC50 (50% net cell kill) [2] was 2.75 µM and the TGI ([2]; read-out: pTGI (converted)) was 0.0708 µM. It also gave a GI50 [3] of 0.0302 µM, an LC50 [3] of over 100 µM and a TGI ([3]; read-out: pTGI (converted)) of 1.45 µM. For the same compound, the Activity [4] was 55.2%, the GI50 [5] was 0.01 µM and the CC50 [5, 34] was 8.51 µM. For the same compound, the TGI ([5]; read-out: pTGI (converted)) was 3.39 µM, the Activity [6] was 0% and the GI50 [7] was 0.02 µM. For the same compound, the Activity [8] was 38.6%, the Activity [9] was “Dose-dependent effect” and the GI50 [10] was 0.0575 µM. The LC50 [10] was over 100 µM, the TGI ([10]; read-out: pTGI (converted)) was 2.09 µM and the GI50 [11] was 0.0275 µM. For the same compound, the LC50 [11] was over 100 µM, the TGI ([11]; read-out: pTGI (converted)) was 0.0832 µM and the Activity [12] was 27.1%. The GI50 [13] was 0.0832 µM, the LC50 (50% net cell death) [13] was 7.76 µM and the TGI ([13]; read-out: pTGI (converted)) was 2.57 µM. It also gave a GI50 [14] of 0.0776 µM, an LC50 [14] of 75.9 µM and a TGI ([14]; read-out: pTGI (converted)) of 2.14 µM. The Activity [15] was “Dose-dependent effect”, the GI50 [16] was 0.0525 µM and the CC50 [16, 34] was 6.61 µM. For the same compound, the TGI ([16]; read-out: pTGI (converted)) was 2.51 µM, the GI50 [17] was 0.0282 µM and the LC50 [17] was 3.47 µM. The TGI ([17]; read-out: pTGI (converted)) was 1.17 µM, the GI50 [18] was 0.0389 µM and the CC50 [18, 34] was over 100 µM. For the same compound, the TGI ([18]; read-out: pTGI (converted)) was 4.07 µM, the Activity [19] was “Active” and the GI50 [20] was 0.15 µM. The GI50 [21] was 0.0182 µM, the LC50 [21] was 0.501 µM and the TGI ([21]; read-out: pTGI (converted)) was 0.049 µM. It also gave a GI50 [22] of 1 µM, an LC50 [22] of 39.8 µM and a TGI ([22]; read-out: pTGI (converted)) of 15.8 µM. It also gave a GI50 [23] of 0.0741 µM, a CC50 [23, 34] of 8.51 µM and a TGI ([23]; read-out: pTGI (converted)) of 2.29 µM. The CC50 [24] was 4.27 µM, the Activity [25] was “Active” and the GI50 [26] was 0.00407 µM. For the same compound, the LC50 (50% net cell death) [26] was over 100 µM, the TGI ([26]; read-out: pTGI (converted)) was 0.0209 µM and the GI50 [27] was 0.0224 µM. For the same compound, the LC50 (50% net cell death) [27] was 2.88 µM, the TGI ([27]; read-out: pTGI (converted)) was 0.0646 µM and the GI50 [28] was 0.1 µM. For the same compound, the LC50 (50% net cell death) [28] was 77.6 µM, the TGI ([28]; read-out: pTGI (converted)) was 7.94 µM and the Activity [29] was 28.8%. For the same compound, the GI50 [30] was 0.0457 µM, the LC50 (50% net cell kill) [30] was over 100 µM and the TGI ([30]; read-out: pTGI (converted)) was 0.525 µM. It also gave a GI50 [31] of 5.13 µM, an LC50 [31] of 74.1 µM and a TGI ([31]; read-out: pTGI (converted)) of 30.9 µM. For the same compound, the GI50 [32] was 0.0347 µM, the CC50 [32, 34] was 5.13 µM and the TGI ([32]; read-out: pTGI (converted)) was 1.12 µM. For the same compound, the RatioGI50 [33] was 1.
